Source: ChEMBL document CHEMBL3286287, “Identification of a new selective dopamine D4 receptor ligand” (Bioorg Med Chem, 2014)

Tests used:
D(1A) dopamine receptor = D(1A) dopamine receptor (Homo sapiens, UniProt P21728); test: Displacement of [3H]SCH23390 from human dopamine D1 receptor by PDSP assay; details: for inhibition: concentration not given here
D(2) dopamine receptor = D(2) dopamine receptor (Homo sapiens, UniProt P14416); test: Displacement of [3H]N-methylspiperone from human dopamine D2 receptor by PDSP assay
D(3) dopamine receptor = D(3) dopamine receptor (Homo sapiens, UniProt P35462); test: Displacement of [3H]N-methylspiperone from human dopamine D3 receptor by PDSP assay
D(4) dopamine receptor = molecular target: T1, D(4) dopamine receptor (Rattus norvegicus, UniProt P30729); test: Displacement of [3H]N-methylspiperone from rat dopamine D4 receptor by PDSP assay
T1 sequence (P30729 whole entry): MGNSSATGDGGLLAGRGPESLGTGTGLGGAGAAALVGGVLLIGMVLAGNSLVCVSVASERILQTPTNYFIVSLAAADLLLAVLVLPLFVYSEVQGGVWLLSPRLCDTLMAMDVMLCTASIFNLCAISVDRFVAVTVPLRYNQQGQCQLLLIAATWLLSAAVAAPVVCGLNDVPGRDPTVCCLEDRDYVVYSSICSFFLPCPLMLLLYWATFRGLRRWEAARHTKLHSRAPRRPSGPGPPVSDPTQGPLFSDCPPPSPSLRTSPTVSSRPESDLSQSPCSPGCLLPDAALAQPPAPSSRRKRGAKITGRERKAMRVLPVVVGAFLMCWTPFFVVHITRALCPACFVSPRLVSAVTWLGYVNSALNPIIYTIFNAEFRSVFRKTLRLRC

D(1B) dopamine receptor = D(1B) dopamine receptor (Homo sapiens, UniProt P21918); test: Displacement of [3H]SCH23390 from human dopamine D5 receptor by PDSP assay; details: for inhibition: concentration not given here
[1] = Selectivity ratio of Ki for human dopamine D2 receptor to Ki for rat dopamine D4 receptor
[2] = Selectivity ratio of Ki for human dopamine D3 receptor to Ki for rat dopamine D4 receptor
[3] = molecular target: 5-hydroxytryptamine receptor 2A (Rattus norvegicus, UniProt P14842); test: Displacement of [3H]ketanserin from rat 5-HT2A receptor by PDSP assay
Method in brief: (§1)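 Ki values were determined by the NIMH Psychoactive Drug Screening Program using radioligand displacement. Compounds first went through a primary assay.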

[4] = molecular target: T2, 5-hydroxytryptamine receptor 2C (Rattus norvegicus, UniProt P08909); test: Displacement of [3H]mesulergine from rat 5-HT2C receptor by PDSP assay; method in brief: as §1
T2 sequence (P08909 whole entry): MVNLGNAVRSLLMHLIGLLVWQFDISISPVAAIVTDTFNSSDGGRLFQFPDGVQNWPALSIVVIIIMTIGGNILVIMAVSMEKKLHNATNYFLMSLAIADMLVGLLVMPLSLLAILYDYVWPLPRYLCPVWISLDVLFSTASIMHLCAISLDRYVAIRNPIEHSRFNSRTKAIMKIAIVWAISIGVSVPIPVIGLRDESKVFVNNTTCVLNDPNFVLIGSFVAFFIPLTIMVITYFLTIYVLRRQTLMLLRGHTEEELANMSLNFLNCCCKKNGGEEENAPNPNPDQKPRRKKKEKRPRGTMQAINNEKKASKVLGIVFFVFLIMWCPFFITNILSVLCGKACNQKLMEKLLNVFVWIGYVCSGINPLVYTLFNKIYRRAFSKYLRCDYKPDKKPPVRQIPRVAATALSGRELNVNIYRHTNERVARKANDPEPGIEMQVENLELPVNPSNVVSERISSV

[5] = molecular target: 5-hydroxytryptamine receptor 7 (Homo sapiens, UniProt P34969); test: Displacement of [3H]LSD from human 5-HT7 receptor by PDSP assay
[6] = molecular target: Sigma non-opioid intracellular receptor 1 (Homo sapiens, UniProt Q99720); test: Binding affinity to sigma-1 receptor (unknown origin) by PDSP assay
[7] = Binding affinity to sigma-2 receptor (unknown origin) by PDSP assay; parameters: species or system Homo sapiens

Sequence of D(1B) dopamine receptor (P21918 whole entry): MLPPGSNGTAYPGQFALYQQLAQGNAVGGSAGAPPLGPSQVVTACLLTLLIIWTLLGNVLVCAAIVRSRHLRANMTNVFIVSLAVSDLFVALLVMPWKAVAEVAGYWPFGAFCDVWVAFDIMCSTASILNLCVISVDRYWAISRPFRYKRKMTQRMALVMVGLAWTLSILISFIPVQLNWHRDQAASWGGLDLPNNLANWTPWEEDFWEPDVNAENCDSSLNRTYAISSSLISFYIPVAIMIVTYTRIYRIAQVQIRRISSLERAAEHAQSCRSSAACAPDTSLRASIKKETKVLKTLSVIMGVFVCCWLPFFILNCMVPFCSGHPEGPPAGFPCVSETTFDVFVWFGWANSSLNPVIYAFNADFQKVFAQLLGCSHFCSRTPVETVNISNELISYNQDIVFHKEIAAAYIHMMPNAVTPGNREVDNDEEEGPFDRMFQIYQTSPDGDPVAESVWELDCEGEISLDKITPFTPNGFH
Sequence of D(3) dopamine receptor (P35462 whole entry): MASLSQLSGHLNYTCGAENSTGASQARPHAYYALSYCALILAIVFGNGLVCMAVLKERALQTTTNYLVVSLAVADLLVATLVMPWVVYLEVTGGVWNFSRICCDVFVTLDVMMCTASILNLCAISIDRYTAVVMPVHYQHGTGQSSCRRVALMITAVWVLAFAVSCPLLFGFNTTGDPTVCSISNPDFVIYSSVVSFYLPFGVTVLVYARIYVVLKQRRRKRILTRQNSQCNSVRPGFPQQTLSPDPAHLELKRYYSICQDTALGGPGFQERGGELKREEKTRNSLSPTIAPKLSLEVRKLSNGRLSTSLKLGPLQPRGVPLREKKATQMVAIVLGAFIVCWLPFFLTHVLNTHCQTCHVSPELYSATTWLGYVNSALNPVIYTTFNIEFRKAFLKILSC
Sequence of D(1A) dopamine receptor (P21728 whole entry): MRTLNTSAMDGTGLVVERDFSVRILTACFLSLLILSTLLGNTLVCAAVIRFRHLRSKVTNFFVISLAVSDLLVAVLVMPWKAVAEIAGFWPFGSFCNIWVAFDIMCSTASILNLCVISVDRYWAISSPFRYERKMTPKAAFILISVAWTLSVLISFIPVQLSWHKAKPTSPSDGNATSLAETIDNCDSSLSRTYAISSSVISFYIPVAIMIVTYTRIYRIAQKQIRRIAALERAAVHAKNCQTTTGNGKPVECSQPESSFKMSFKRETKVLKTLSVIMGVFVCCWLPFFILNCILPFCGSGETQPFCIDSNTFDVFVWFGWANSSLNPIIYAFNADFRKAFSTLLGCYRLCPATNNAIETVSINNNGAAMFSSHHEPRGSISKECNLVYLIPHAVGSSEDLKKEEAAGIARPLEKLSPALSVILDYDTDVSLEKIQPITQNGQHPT
Sequence of D(2) dopamine receptor (P14416 whole entry): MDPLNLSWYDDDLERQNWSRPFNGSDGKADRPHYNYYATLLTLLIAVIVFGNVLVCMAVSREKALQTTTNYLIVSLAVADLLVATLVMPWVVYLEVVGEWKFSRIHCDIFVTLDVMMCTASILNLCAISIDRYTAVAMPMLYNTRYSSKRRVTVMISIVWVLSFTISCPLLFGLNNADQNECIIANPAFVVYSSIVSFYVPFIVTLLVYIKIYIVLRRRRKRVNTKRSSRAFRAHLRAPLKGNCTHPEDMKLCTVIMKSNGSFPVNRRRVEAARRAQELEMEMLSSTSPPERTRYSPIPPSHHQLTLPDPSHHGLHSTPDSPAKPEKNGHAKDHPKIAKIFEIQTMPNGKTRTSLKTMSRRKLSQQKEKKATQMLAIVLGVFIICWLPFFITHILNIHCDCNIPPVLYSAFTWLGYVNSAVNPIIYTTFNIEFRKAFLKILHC
Sequence of 5-hydroxytryptamine receptor 7 (P34969 whole entry): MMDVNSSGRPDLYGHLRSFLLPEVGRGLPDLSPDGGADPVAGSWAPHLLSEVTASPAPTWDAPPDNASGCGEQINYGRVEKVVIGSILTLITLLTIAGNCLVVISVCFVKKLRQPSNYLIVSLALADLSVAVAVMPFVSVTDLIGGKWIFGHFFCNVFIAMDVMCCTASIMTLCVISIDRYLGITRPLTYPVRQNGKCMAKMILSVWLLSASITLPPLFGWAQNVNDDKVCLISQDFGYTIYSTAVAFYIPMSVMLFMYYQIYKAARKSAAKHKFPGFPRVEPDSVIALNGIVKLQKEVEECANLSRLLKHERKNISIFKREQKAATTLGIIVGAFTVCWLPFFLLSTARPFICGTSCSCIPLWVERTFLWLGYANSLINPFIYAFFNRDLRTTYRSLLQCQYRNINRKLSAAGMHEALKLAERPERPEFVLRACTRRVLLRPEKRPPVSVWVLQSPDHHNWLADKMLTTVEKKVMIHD
Sequence of Sigma non-opioid intracellular receptor 1 (Q99720 whole entry): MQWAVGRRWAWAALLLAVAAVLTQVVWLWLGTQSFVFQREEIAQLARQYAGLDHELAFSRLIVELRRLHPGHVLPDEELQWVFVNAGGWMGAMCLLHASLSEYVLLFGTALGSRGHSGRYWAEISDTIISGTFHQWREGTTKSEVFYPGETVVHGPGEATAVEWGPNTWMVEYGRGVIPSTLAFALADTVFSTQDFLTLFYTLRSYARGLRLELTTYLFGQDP
Sequence of 5-hydroxytryptamine receptor 2A (P14842 whole entry): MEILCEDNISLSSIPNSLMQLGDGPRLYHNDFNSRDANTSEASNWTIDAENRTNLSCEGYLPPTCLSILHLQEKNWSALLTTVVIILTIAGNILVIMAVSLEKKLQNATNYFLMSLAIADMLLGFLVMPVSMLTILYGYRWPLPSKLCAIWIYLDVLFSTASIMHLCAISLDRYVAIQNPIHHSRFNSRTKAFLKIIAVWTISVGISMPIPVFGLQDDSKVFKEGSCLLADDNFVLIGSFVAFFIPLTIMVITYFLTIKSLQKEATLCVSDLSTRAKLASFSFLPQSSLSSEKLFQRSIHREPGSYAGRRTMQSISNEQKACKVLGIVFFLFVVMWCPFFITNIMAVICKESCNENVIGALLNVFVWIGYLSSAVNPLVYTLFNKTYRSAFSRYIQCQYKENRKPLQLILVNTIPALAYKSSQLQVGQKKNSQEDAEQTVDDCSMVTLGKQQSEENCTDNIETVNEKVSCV

Row | SMILES | Ki (D(1A) dopamine receptor; read-out: Ki) [nM] | Ki (D(2) dopamine receptor) [nM] | Ki (D(3) dopamine receptor; read-out: Ki) [nM] | Ki (D(4) dopamine receptor; read-out: Ki) [nM] | Ki (D(1B) dopamine receptor) [nM] | Ratio Ki [1] | Ratio Ki [2] | inhibition (D(1B) dopamine receptor) [%] | other results
1 | Clc1ccc(N2CCCN(CCCc3cc4ccccc4o3)CC2)cc1 | 274 | 2510 | 1460 | 185 | 1520 | 13.5 | 7.9 | – | –
2 | FC(F)(F)c1ccc(OCCCN2CCN(c3ccccn3)CC2)cc1 | 2340 | 1090 | 355 | 12 | > 10000 | 91 | 29.6 | – | –
3 | [O-][S+](CCCN1CCN(c2ccc(Cl)cc2)CC1)c1ccc(F)cc1 (centres undefined) | – | 635 | 1340 | 13 | – | 48.8 | 103 | < 50 | inhibition (D(1A) dopamine receptor): < 50%
4 | Clc1ccc(N2CCN(CCCCc3nc4ccccc4o3)CC2)cc1 | – | – | 33 | 30.6 | – | – | 1.1 | < 50 | inhibition (D(1A) dopamine receptor): < 50%
5 | c1cnc(N2CCN(CCCc3nc4ccccc4s3)CC2)nc1 | – | – | – | 3.9 | – | – | – | – | Ki [3]: 283 nM; Ki [4]: 280 nM; Ki [5]: 342 nM; Ki [6]: 350 nM; Ki [7]: 162 nM; pKi [7]: 6.79
6 | Clc1ccc(N2CCN(CCCc3cc4ccccc4o3)CC2)cc1 | 1410 | 1980 | 2290 | 78.9 | – | 25.1 | 29 | < 50 | –
7 | Clc1ccc(N2CCN(CCCc3nc4ccccc4s3)CC2)cc1 | 1270 | – | 214 | – | > 10000 | 74.9 | 6.9 | – | –
8 | O=C1c2ccccc2CC1CCN1CCN(c2ccc(Cl)cc2)CC1 (centres undefined) | 1700 | > 10000 | 4530 | 36 | – | – | 126 | < 50 | Ki (D(1A) dopamine receptor; read-out: pKi (converted)): 389 nM
9 | Clc1ccc(N2CCN(CCCCCc3nc4ccccc4o3)CC2)cc1 | 7940 | 3110 | 119 | 240 | > 10000 | 13 | 0.5 | – | –
10 | Fc1ccc(OCCCN2CCN(c3ncccn3)CC2)cc1 | 259 | – | – | – | – | 151 | 185 | < 50 | –
11 | Clc1ccc(N2CCN(CCCCc3nc4ccccc4s3)CC2)cc1 | 1900 | – | 31 | – | – | 54.8 | 7.8 | – | –
12 | Fc1ccc(OCCCN2CCN(c3ccc(Cl)cc3)CC2)cc1 | 135 | – | – | – | 2680 | – | – | – | –
13 | Clc1ccc(N2CCN(CCCc3nc4ccccc4o3)CC2)cc1 | 1170 | 3960 | 180 | 145 | > 10000 | 27.3 | 1.5 | – | –
14 | Cc1ccc(N2CCN(CCCSc3ccc(F)cc3)CC2)nc1 | 222 | 1110 | 170 | 20 | 2160 | 55.3 | 8.5 | – | –
15 | Fc1ccc(SCCCN2CCN(c3ccccn3)CC2)cc1 | 265 | – | – | – | 3220 | 32.1 | 28.1 | – | –
16 | Clc1ccc(N2C[C@H]3C[C@@H]2CN3CCCc2cc3ccccc3o2)cc1 | – | – | – | 2400 | – | > 4.2 | 0.3 | < 50 | inhibition (D(1A) dopamine receptor): < 50%

Row | SMILES | Ki (D(1A) dopamine receptor; read-out: Ki) [nM] | Ki (D(2) dopamine receptor) [nM] | Ki (D(3) dopamine receptor; read-out: Ki) [nM] | Ki (D(4) dopamine receptor; read-out: Ki) [nM] | Ki (D(1B) dopamine receptor) [nM] | Ratio Ki [1] | Ratio Ki [2] | inhibition (D(1B) dopamine receptor) [%] | other results
17 | Cc1ccc(N2CCN(CCCOc3ccc(F)cc3)CC2)nc1 | 260 | 1050 | 187 | – | 2580 | 951 | 170 | – | –
18 | Cc1ccc(N2CCN(CCCCc3ccc(F)cc3)CC2)nc1 | 521 | – | – | – | 3260 | – | – | – | –
19 | Fc1ccc(SCCCN2CCN(c3ncccn3)CC2)cc1 | 495 | – | – | – | 1370 | 20.1 | 3.2 | – | –
20 | Fc1ccc(OCCCN2CCC(c3ccc(Cl)cc3)CC2)cc1 | 126 | – | – | – | 867 | 4.3 | 73.3 | – | –
21 | Fc1ccc(CCCCN2CCN(c3ccc(Cl)cc3)CC2)cc1 | 589 | – | – | – | 1760 | 36.4 | 33.5 | – | –
22 | Clc1ccc(N2CCN(CCc3nc4ccccc4o3)CC2)cc1 | – | – | 850 | 1410 | – | – | 0.6 | < 50 | inhibition (D(1A) dopamine receptor): < 50%
23 | O=C1c2ccc(F)cc2CC1CCN1CCN(c2ccc(Cl)cc2)CC1 (centres undefined) | 641 | 1540 | 2480 | 6.1 | – | 253 | 406 | < 50 | –
24 | Fc1ccc2c(c1)CC(CCN1CCN(c3ccc(Cl)cc3)CC1)C2 (centres undefined) | 837 | 1420 | 2770 | 13 | – | – | – | < 50 | –
25 | Fc1ccc(CCCCN2CCN(c3ccccn3)CC2)cc1 | – | – | – | – | 1450 | – | – | – | –
26 | Fc1ccc(SCCCN2CCN(c3ccc(Cl)cc3)CC2)cc1 | 52 | – | – | – | 2810 | 24.3 | 48.5 | – | –
27 | c1cnc(N2CCN(CCCCc3nc4ccccc4s3)CC2)nc1 | – | – | – | 0.84 | – | – | – | – | –
28 | Clc1ccc(N2CCN(CCc3cc4ccccc4o3)CC2)cc1 | – | – | – | – | – | – | – | < 50 | inhibition (D(1A) dopamine receptor): < 50%
29 | Clc1ccc(N2CCN(CCCOc3ccccc3)CC2)cc1 | – | – | – | – | – | 79.8 | 130 | – | Ki (D(3) dopamine receptor; read-out: pKi (converted)): 794 nM; Ki (D(4) dopamine receptor; read-out: pKi (converted)): 5.5 nM
30 | Fc1ccc(CCCCN2CCN(c3ncccn3)CC2)cc1 | 134 | – | – | – | 3810 | – | – | – | –
31 | O=C(CCCN1CCN(c2ccc(Cl)cc2)CC1)c1ccc(F)cc1 | – | – | – | 17.5 | – | – | – | – | –
